# Tested on: Plasmodium berghei
# Experiment: Antimalarial activity as parasitaemia after 14 days against Plasmodium berghei NK65 infected JCL-ICR mice (Mus musculus) at 100 mg/kg
# Assay type: functional
# Conditions: not given
# Method in brief: (§1)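 Female mice aged 4–5 weeks, 5 per group, were infected ip on day 0 with 0.2 mL of 1:100 donor blood in saline (3.3×10^6 parasitized erythrocytes). 100 mg/kg was given twice, at 2 and 48 h post-infection, in 5% gum arabic/saline (solids) or corn oil (oils). Tail-blood thin smears on days 3, 7 and 14 were methanol-fixed and Giemsa-stained (2%, 2 h). % infected erythrocytes was counted microscopically.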
row,SMILES,Activity [%]
1,Cc1cc(C)c(/N=N/N2CCCC2)c(C)c1,74.6
2,CN(C)/N=N/c1ccc(Cl)cc1,62.5
3,Cc1cccc(C)c1/N=N/N1CCCC1,81.7
4,Cc1cc(C)c(/N=N/N(C)C)c(C)c1,73.3
5,CN(C)/N=N/c1ccc(C(F)(F)F)cc1,67.9
6,CN(C)/N=N/c1ccc(F)cc1,60.4

# Tested on: Plasmodium berghei
# Experiment: Antimalarial activity as parasitaemia after 3 days against Plasmodium berghei NK65 infected JCL-ICR mice (Mus musculus) at 100 mg/kg
# Assay type: functional
# Conditions: not given
# Method in brief: as §1
row,SMILES,Activity [%]
1,Cc1cc(C)c(/N=N/N2CCCC2)c(C)c1,4.1
2,Cc1cc(C)c(/N=N/N2CCCCC2)c(C)c1,4.2
3,CN(C)/N=N/c1ccc(Cl)cc1,4.8
4,FC(F)(F)c1ccc(/N=N/N2CCCC2)cc1,2.9
5,Cc1cccc(C)c1/N=N/N1CCCCC1,4.2
6,Cc1cccc(C)c1/N=N/N1CCCC1,5.6
7,Cc1cc(C)c(/N=N/N(C)C)c(C)c1,4.4
8,Cc1cccc(C)c1/N=N/N(C)C,1.7
9,CN(C)/N=N/c1ccc(C(F)(F)F)cc1,4.8
10,CN(C)/N=N/c1ccc(F)cc1,1.7
11,FC(F)(F)c1ccc(/N=N/N2CCCCC2)cc1,2.3

# Tested on: Mus musculus
# Experiment: Survival rate in Plasmodium berghei NK65 infected JCL-ICR mice (Mus musculus) at 100 mg/kg body weight after 14 days
# Assay type: functional
# Conditions: 336 h
# Method in brief: (§2)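 Female JCL-ICR mice (4–5 weeks), 5 per group, were infected i.p. on day 0 with 0.2 mL of a 1:100 saline dilution of donor-mouse blood (3.3×10^6 parasitized erythrocytes). Triazenes were dosed at 100 mg/kg in 5% gum arabic or corn oil, and chloroquine at 50 mg/kg, twice, at 2 and 48 h post-infection. Controls got 5% gum arabic. Mice were monitored daily, with survival rate at day 14.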
row,SMILES,survival at 100 mg/kg [%]
1,Cc1cc(C)c(/N=N/N2CCCC2)c(C)c1,60
2,Cc1cc(C)c(/N=N/N2CCCCC2)c(C)c1,0
3,CN(C)/N=N/c1ccc(Cl)cc1,60
4,FC(F)(F)c1ccc(/N=N/N2CCCC2)cc1,0
5,Cc1cccc(C)c1/N=N/N1CCCCC1,0
6,Cc1cccc(C)c1/N=N/N1CCCC1,40
7,Cc1cc(C)c(/N=N/N(C)C)c(C)c1,40
8,Cc1cccc(C)c1/N=N/N(C)C,0
9,CN(C)/N=N/c1ccc(C(F)(F)F)cc1,80
10,CN(C)/N=N/c1ccc(F)cc1,20
11,FC(F)(F)c1ccc(/N=N/N2CCCCC2)cc1,0

# Tested on: Plasmodium berghei
# Experiment: Antimalarial activity as parasitaemia after 7 days against Plasmodium berghei NK65 infected JCL-ICR mice (Mus musculus) at 50 mg/kg
# Assay type: functional
# Conditions: not given
# Method in brief: (§3)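 Chloroquine reference arm: 5 female mice aged 4–5 weeks per group, infected ip on day 0 with 0.2 mL of 1:100 diluted donor blood (3.3×10^6 parasitized erythrocytes). 50 mg/kg was given at 2 and 48 h post-infection. On days 7 and 14, tail-blood smears were methanol-fixed and stained with 2% Giemsa for 2 h, and % parasitized erythrocytes was scored by microscopy.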
row,SMILES,Activity [%]
1,CCN(CC)CCCC(C)Nc1ccnc2cc(Cl)ccc12 (configuration not stated) [CHLOROQUINE],<1

# Tested on: Plasmodium berghei
# Experiment: Antimalarial activity as parasitaemia after 7 days against Plasmodium berghei NK65 infected JCL-ICR mice (Mus musculus) at 100 mg/kg
# Assay type: functional
# Conditions: not given
# Method in brief: as §1
row,SMILES,Activity [%]
1,Cc1cc(C)c(/N=N/N2CCCC2)c(C)c1,38.5
2,Cc1cc(C)c(/N=N/N2CCCCC2)c(C)c1,76.4
3,CN(C)/N=N/c1ccc(Cl)cc1,27
4,FC(F)(F)c1ccc(/N=N/N2CCCC2)cc1,66.3
5,Cc1cccc(C)c1/N=N/N1CCCCC1,76.4
6,Cc1cccc(C)c1/N=N/N1CCCC1,54.6
7,Cc1cc(C)c(/N=N/N(C)C)c(C)c1,12.4
8,Cc1cccc(C)c1/N=N/N(C)C,53.9
9,CN(C)/N=N/c1ccc(C(F)(F)F)cc1,17.6
10,CN(C)/N=N/c1ccc(F)cc1,53.5
11,FC(F)(F)c1ccc(/N=N/N2CCCCC2)cc1,44.6

# Tested on: Mus musculus
# Experiment: Survival rate in Plasmodium berghei NK65 infected JCL-ICR mice (Mus musculus) at 50 mg/kg body weight after 14 days
# Assay type: functional
# Conditions: 336 h
# Method in brief: as §2
row,SMILES,survival at 50 mg/kg [%]
1,CCN(CC)CCCC(C)Nc1ccnc2cc(Cl)ccc12 (configuration not stated) [CHLOROQUINE],100

# Tested on: Plasmodium berghei
# Experiment: Antimalarial activity as parasitaemia after 14 days against Plasmodium berghei NK65 infected JCL-ICR mice (Mus musculus) at 50 mg/kg
# Assay type: functional
# Conditions: not given
# Method in brief: as §3
row,SMILES,Activity [%]
1,CCN(CC)CCCC(C)Nc1ccnc2cc(Cl)ccc12 (configuration not stated) [CHLOROQUINE],8.5

# Reference: ChEMBL document CHEMBL1143020, “Antimalarial activity of 1-aryl-3,3-dialkyltriazenes” (2007)
